Assay outcomes deposited in PubChem by several laboratories.
The full list was thinned out, with hits kept by preference.
Jurkat NFkB inh = inhibitors of the PMA/ionomycin-induced NF-kB reporter in Jurkat cells | PMA/ionomycin-induced NF-kB luciferase reporter, luminescence | inhibition, % at 4 µM | 330,000 tested, 0.53% active; in the data active = inhibition above about 50%
UPR CHOP act = apoptotic UPR (CHOP) activation | CHO-CHOP luciferase reporter, luminescence; percent of tunicamycin response over DMSO baseline | activation, % at 10 µM | 330,000 tested, 0.34% active;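 active = at 10 µM dose, activation of 40% or more, normalized to positive control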;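 note: 100% = tunicamycin at 10 µg/mL and 0% = DMSO alone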
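Material: CHO-CHOP cells, stable luciferase reporter of PERK-eIF2a-CHOP signalling; quantity: 500 reporter cells seeded per well; buffer or medium: F12 medium containing 10% fetal bovine serum; compound: one dose, 10 µM in 0.5% DMSO; incubation: 6 h compound treatment, 37 °C; measured by: Steady-Glo luciferase luminescence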
697 NFkB inh = lowers PMA/ionomycin-induced NF-kB signal in 697 B cells; AID 435022; 330,000 tested, 0.33% active; 697 B-cell NF-kB luciferase reporter, 16 h; inhibition, % at 4 µM; in the data active = inhibition above about 35%
XBP1 UPR activ = activators of adaptive arm of unfolded protein response (XBP1); CHO-XBP1 luciferase reporter, IRE1-XBP1 UPR activation, luminescence; percent of tunicamycin response, DMSO as zero; activation, % at 20 µM; 330,000 tested, 0.33% active;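 active = versus positive control, 20 µM dose yields 30% or more activation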;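 note: 100% = tunicamycin at 10 µg/mL and 0% = DMSO only wells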
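assay system = CHO-XBP1 luciferase reporter cells | amount = 1000 cells/well | buffer or medium = F12 plus 10% FBS | compound dosing = single point, 20 µM final compound, 1% DMSO | incubation = 16-18 h cell attachment at 37 °C, then 6 h compound exposure | detection = Steady-Glo luminescence read | controls = tunicamycin 10 µg/mL and vehicle-only wells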
CHOP inhibitor = inhibitors of CHOP induction in ER stress response; CHO-K1 CHOP-promoter luciferase, tunicamycin-induced, 15-18 h; inhibition, % at 10 µM; 220,000 tested, 3.8% active; AID 2732;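 active = compounds that reduced the stress-induced luciferase reporter signal by more than about 70% of percent inhibition, limit read from the data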;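 note: 0% = tunicamycin plus vehicle and 100% = wells without tunicamycin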
Active calls of the source: *; x = not tested or not shown.

SMILES	Jurkat NFkB inh	UPR CHOP act	697 NFkB inh	XBP1 UPR activ	CHOP inhibitor
CCc1cccc2c(C(=O)COC(=O)c3ccc(O)cc3)c[nH]c12	4.1	4.7	1.7	0.0	87.2*
O=C(NCCc1ccccc1)C(=O)N/N=C/c1ccc2c(c1)OCO2	-0.8	-0.4	21.9	6.4	94.6*
CC(/C=C1\SC(=O)N(CC(=O)Nc2cccc(O)c2)C1=O)=C\c1ccccc1	-1.4	0.9	-6.7	4.6	94.9*
N#C/C(=C/C=C/c1ccccc1)C(=O)Nc1ccccc1	-7.3	3.0	-23.3	-0.9	44.0
FC(F)(F)Oc1ccc(Nc2nc3ccccc3o2)cc1	-84.2	6.4	-102.0	10.3	90.9*
Cn1c(CC(=O)Nc2ccc(F)cc2)c(Sc2ccccc2)c2ccccc21	2.5	0.6	-40.1	0.7	78.6*
CC(C)Cn1c(SC(C)C(=O)Nc2ccc3c(c2)OCCO3)nc2ccccc2c1=O (centres undefined)	x	x	x	x	76.3*
O=[N+]([O-])c1cc([N+](=O)[O-])c2cc(-c3cccnc3)[nH]c2c1	6.3	-2.1	10.4	-1.6	x
Cc1cc(NC(=O)c2noc3c2CCc2ccccc2-3)no1	-48.2	5.6	-31.1	1.9	19.2
C=CCOC(=O)C1=C(C)NC(SCC(=O)N(CC)CC)=C(C#N)C1c1ccco1 (centres undefined)	-28.3	-3.4	-1.7	0.7	x
Cc1ccc(S(=O)(=O)NCC(=O)Nc2ccc(C(F)(F)F)cc2)cc1	-12.1	-0.1	3.8	-1.7	92.1*
O=S(=O)(Nc1ccc(Cl)cc1)c1ccc(N2CCOCC2)c(NC(=S)NCCN2CCOCC2)c1	-6.5	1.7	-12.4	-2.6	80.9*
COc1cc(C2NC(=O)NC(c3ccccc3)=C2C(C)=O)cc([N+](=O)[O-])c1O (centres undefined)	-4.6	-0.2	15.3	-1.9	5.5
CCOc1cc(/C=C2\CCCC(C(=O)C(F)(F)F)=C2O)ccc1O	19.8	0.8	17.0	-0.2	74.8*
CNCCCOc1ccc2c(c1)CCC2	12.9	2.8	-1.5	-4.2	0.2
COc1ccc(/C=N\NC(=O)COc2ccccc2Cl)cc1Cn1nc(C)cc1C	8.9	1.8	7.7	3.5	80.7*
O=C(CNCCC1=CCCCC1)Nc1ccccc1N1CCCCC1	-0.8	1.4	-8.7	1.2	91.8*
COc1ccc(CCNC(=O)NC23CC4CC(CC(C4)C2)C3)cc1	-7.8	2.1	-9.0	-0.8	-9.9
O=C1C2C(c3ccccc3)=NN(c3ccccc3)C2C(=O)N1c1ccccc1 (centres undefined)	8.6	0.5	6.6	0.0	72.6*
O=c1cc(CSc2ccc(Cl)cc2)nc(-c2ccccn2)[nH]1	-9.8	30.0	-25.4	21.3	x
CCOC(=O)c1c(C)[nH]c(C(=O)OCC(=O)Nc2ccc(OC)c(Cl)c2)c1C	12.2	-2.1	2.5	0.8	87.0*
Cc1cccc(NC(=O)CN2C(=O)S/C(=C\C(=O)Nc3ccc(Cl)cc3)C2=O)c1	6.3	0.8	26.7	-0.1	29.7
O=C(Cc1cccc(NC(=O)C2CCN(C(=O)CCc3ccccc3)CC2)c1)Nc1cccc(C(=O)N2CCCC2)c1	-6.4	1.3	-8.8	-3.0	x
CCCCCc1cc(O)c2c(C)cc(=O)oc2c1	1.1	-0.4	-8.5	13.0	72.3*
CN(C(=O)COC(=O)c1cnc(Cl)c(Cl)c1)C1CCCCC1	-11.9	1.7	0.0	0.2	x
SMILES	Jurkat NFkB inh	UPR CHOP act	697 NFkB inh	XBP1 UPR activ	CHOP inhibitor
Brc1ccc(-c2nc(N/N=C/c3cccnc3)c3ccccc3n2)cc1	-114.2	3.1	-108.0	2.2	74.2*
CCc1ccc(OCCCOc2ccc(C=O)cc2)cc1	6.7	-0.4	3.4	0.4	72.5*
CCOc1ccc(-c2csc(/C(C#N)=C\c3ccc(O)c([N+](=O)[O-])c3)n2)cc1	18.2	6.1	-24.4	2.9	93.7*
CCCC[C@@H]1C=C(C(=O)O)[C@H](c2ccc(C#N)cc2)N1S(=O)(=O)c1ccc(C)cc1	2.7	-1.2	-9.4	-2.0	x
O=C(NC(NC(=S)Nc1ccccc1Cl)C(Cl)(Cl)Cl)c1cccc(Cl)c1 (centres undefined)	21.5	25.5	8.3	-1.7	87.1*
COc1ccc(-c2cc(CCCC(=O)N3CCN(c4ccc(OC)cc4)CC3)no2)cc1	0.7	-2.2	-14.2	-3.2	95.0*
CCCCCCOc1ccc(N2C(=O)CC(N3CCN(CCN=CC4C(=O)CC(C)(C)CC4=O)CC3)C2=O)cc1 (centres undefined)	3.1	1.1	-0.5	-2.5	70.7*
Cc1cc(C)n(CCC(=O)N2CCN(S(=O)(=O)c3ccccc3)CC2)n1	24.6	0.4	28.2	0.3	x
O=C(Nc1cccc(S(=O)(=O)N2CCCCC2)c1)Nc1ccc(Cl)cc1Cl	5.9	1.5	12.3	9.3	88.0*
COc1ccc(-n2c(=S)[nH]c3cc(C(=O)Nc4ccccc4OC)ccc3c2=O)cc1	14.3	4.6	-16.7	31.7*	-8.2
Cc1ccc(CN2C(=O)N/C(=C\c3ccc(N4CCOCC4)cc3)C2=O)cc1	12.3	3.0	-20.2	7.1	92.3*
COc1cc(/C=N/Nc2nc(Nc3ccccc3)nc(N3CCCCC3)n2)ccc1OCC(=O)O	-9.2	-0.3	-18.9	0.0	16.2
COc1ccc(-n2c(C)cc(C3=NNC(=NC4CC4)SC3)c2C)cc1	x	x	x	x	39.1
CCCc1nc2sc(C(=O)OCC)c(N)c2c2c1COC(C)(C)C2	-26.9	2.5	2.5	-3.1	81.0*
CC1(C(=O)Nc2ccc(S(=O)(=O)Nc3ncccn3)cc2)CCCC1	-4.6	1.1	2.5	-2.0	x
O=C(Cc1ccc(Br)cc1)Nc1cccc(Cl)c1	-5.8	3.2	20.1	1.1	27.6
CCOC(=O)c1c(NC(=O)/C=C\C(=O)O)sc(C)c1-c1ccccc1	-5.9	-0.7	15.7	-0.6	3.1
COc1ccccc1CC(=O)NNC(=O)CN(C)S(=O)(=O)c1ccc(Cl)cc1	-0.7	-0.5	18.7	-1.7	x
Cc1csc(NC(C)c2nc3cc(C(F)(F)F)ccc3n2CCCO)n1 (centres undefined)	-12.3	-0.8	-9.5	-1.7	x
Cc1ccc(NC(=O)CSc2ccc(-c3ccco3)nn2)cc1	-7.8	-0.1	14.0	-3.1	74.4*
Cn1cnc([N+](=O)[O-])c1NC(C)(C)C	-7.5	-0.1	4.4	-3.5	26.9
CCOc1ccc2nc(SCC(=O)NC(=O)NCc3ccco3)sc2c1	3.9	-0.9	9.5	-2.1	74.6*
CCc1ccc(NC(=O)c2ccc(F)c(S(=O)(=O)NCC3COc4ccccc4O3)c2)cc1 (centres undefined)	9.0	3.0	-35.5	2.5	78.5*
O=C(COc1ccc([N+](=O)[O-])cc1)Nc1ccc2c(c1)CCC2	-1.6	2.4	-2.1	1.0	x
COc1cccc(Oc2cn[nH]c2-c2ccc(OCC(=O)NN)cc2O)c1	-22.4	0.7	-2.5	6.7	x
COc1cc(CNc2nc(C)c([N+](=O)[O-])c(C)c2C#N)cc(OC)c1	-13.0	-1.8	21.8	3.0	71.3*
